Measurements as given in ChEMBL document CHEMBL4706728, “Discovery of a Highly Selective and Potent TRPC3 Inhibitor with High Metabolic Stability and Low Toxicity” (ACS Med Chem Lett, 2021).
Calls of active or inactive are those of the source. The rule behind the calls is not given here.

How the values were obtained:
[1] = target: T1, Short transient receptor potential channel 3 (Homo sapiens) (UniProt Q13507); assay: Inhibition of human TRPC3 expressed in HEK293 cells assessed as inhibition of GSK170-induced current at 10 uM in absence of extracellular calcium by whole cell patch-clamp method relative to control; assay type: cell-based
T1 sequence (whole entry): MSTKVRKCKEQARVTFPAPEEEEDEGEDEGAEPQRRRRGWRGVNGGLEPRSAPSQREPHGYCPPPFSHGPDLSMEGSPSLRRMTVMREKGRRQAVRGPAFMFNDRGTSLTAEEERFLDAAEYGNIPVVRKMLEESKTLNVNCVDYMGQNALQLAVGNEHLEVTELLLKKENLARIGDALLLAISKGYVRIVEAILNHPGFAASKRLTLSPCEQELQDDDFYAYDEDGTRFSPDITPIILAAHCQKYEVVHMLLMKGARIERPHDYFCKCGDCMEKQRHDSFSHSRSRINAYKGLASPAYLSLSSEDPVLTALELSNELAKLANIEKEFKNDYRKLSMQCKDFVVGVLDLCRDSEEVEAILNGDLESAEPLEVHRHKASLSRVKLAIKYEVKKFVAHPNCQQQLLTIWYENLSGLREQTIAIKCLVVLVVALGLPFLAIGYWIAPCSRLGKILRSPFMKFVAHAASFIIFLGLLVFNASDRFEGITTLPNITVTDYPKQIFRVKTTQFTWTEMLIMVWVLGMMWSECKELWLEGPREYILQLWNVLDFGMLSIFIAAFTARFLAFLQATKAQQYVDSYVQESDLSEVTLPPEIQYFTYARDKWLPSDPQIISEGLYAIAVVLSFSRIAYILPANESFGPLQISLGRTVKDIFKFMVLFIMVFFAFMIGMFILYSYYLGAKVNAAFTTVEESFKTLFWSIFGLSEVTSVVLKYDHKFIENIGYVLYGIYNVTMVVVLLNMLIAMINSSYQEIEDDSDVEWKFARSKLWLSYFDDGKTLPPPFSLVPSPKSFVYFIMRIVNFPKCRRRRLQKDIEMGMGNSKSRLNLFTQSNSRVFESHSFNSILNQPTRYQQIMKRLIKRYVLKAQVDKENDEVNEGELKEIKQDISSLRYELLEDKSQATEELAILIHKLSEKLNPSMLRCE
In short: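 Human TRPC3 transiently expressed in HEK293 cells; whole-cell patch clamp with Ca2+-free solutions. Channel activated by GSK1702934A, then test compound at 10 μM perfused with the agonist. Inhibition expressed as percentage of the agonist-evoked current; mean ± SD, n cells per compound.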

[2] = target: T2, Short transient receptor potential channel 3 (Homo sapiens, UniProt Q13507); assay: Inhibition of human TRPC3 expressed in HEK293 cells assessed as inhibition of GSK170-induced current in presence of 2 mM extracellular calcium by whole cell patch-clamp method; assay type: cell-based
T2 sequence (Q13507 whole entry): T1 sequence (whole entry)
In short: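 hTRPC3 in HEK293 cells, whole-cell patch clamp with 2 mM extracellular Ca2+. Currents elicited by 1 μM GSK1702934A and challenged with a range of inhibitor concentrations by perfusion. Each concentration tested on separate cells and normalized to the cell's maximum amplitude. Dose–response curve built from the data; mean ± SD.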

[3] = target: T3, Short transient receptor potential channel 7 (Homo sapiens) (UniProt Q9HCX4); assay: Inhibition of human TRPC7 expressed in HEK293 cells assessed as inhibition of GSK170-induced current at 10 uM by whole cell patch-clamp method; assay type: cell-based
T3 sequence (whole entry): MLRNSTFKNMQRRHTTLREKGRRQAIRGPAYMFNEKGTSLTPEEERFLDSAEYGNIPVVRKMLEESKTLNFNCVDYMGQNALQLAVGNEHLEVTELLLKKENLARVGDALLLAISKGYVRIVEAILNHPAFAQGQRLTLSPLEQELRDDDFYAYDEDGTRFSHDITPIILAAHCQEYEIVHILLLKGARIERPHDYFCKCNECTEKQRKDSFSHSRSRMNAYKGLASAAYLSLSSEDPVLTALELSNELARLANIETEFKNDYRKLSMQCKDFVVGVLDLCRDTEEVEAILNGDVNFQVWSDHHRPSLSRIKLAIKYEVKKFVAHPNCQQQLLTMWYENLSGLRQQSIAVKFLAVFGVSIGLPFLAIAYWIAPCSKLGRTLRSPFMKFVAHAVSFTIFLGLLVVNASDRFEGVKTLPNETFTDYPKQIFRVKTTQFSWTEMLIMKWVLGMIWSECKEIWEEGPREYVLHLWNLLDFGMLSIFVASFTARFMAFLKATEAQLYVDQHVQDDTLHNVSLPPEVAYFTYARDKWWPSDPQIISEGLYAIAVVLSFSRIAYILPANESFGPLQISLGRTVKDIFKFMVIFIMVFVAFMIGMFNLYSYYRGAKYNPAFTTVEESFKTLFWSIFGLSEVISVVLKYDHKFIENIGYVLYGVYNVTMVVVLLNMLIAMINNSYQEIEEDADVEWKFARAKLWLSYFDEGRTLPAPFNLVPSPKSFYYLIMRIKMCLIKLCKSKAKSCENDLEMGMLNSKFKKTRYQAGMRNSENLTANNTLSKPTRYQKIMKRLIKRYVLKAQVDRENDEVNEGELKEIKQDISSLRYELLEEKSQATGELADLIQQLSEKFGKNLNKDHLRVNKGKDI
In short: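 TRP channels overexpressed in HEK293 cells (hTRPA1, rTRPV1, rTRPV4, mouse TRPC6, hTRPC7, hTRPM8). Whole-cell patch clamp with Ca2+-free solutions to avoid desensitization. Channels fully activated with high concentrations of their agonists (AITC for TRPA1, capsaicin for TRPV1, GSK1016790A for TRPV4), then 10 μM test compound perfused with agonist. Result expressed as percentage of peak current blocked; mean ± SD.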

ORAI1/STIM1 = ORAI1/STIM1 (Homo sapiens, UniProt Q96D31+Q13586); assay: Inhibition of STIM/Orai1 (unknown origin) expressed in HEK293 cells assessed as reduction in thapsigargin-induced Ca2+ influx at 10 uM in presence of Ca2+ by whole cell patch clamp method; assay type: cell-based; conditions: hek293, 10 µM
Chain of ORAI1/STIM1 (Q96D31 whole entry): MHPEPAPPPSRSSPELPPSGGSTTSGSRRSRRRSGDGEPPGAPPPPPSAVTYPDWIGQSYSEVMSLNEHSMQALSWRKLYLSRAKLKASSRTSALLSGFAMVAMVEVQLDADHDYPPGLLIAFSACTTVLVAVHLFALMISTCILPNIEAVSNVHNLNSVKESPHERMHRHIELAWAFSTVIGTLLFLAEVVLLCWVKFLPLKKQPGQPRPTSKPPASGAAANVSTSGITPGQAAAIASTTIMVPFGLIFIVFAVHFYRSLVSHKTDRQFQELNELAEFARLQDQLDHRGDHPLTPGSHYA
Chain of ORAI1/STIM1 (Q13586 whole entry): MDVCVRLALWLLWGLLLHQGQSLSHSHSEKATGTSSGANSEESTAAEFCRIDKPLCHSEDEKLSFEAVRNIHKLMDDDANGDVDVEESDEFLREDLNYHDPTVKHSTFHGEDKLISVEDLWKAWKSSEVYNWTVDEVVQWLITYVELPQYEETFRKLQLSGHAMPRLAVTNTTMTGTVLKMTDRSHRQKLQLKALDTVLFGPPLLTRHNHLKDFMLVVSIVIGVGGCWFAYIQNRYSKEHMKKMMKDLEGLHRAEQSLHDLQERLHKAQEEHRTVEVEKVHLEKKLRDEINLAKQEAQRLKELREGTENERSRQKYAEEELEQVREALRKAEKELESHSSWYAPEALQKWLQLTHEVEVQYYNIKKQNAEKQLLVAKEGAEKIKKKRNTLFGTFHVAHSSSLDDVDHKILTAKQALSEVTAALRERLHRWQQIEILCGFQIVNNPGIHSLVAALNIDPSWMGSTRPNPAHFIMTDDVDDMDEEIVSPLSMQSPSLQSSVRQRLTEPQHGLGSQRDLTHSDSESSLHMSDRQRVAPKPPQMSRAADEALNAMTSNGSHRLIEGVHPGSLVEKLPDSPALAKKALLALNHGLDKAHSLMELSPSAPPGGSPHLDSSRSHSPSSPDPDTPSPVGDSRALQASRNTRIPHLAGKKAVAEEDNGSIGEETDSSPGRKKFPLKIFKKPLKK

[4] = Metabolic stability in rat liver microsomes assessed as half life at […] measured up to 240 mins in presence of NADPH regeneration system by LC-MS analysis; assay type: ADME, Microsome
Hippocampal neurone = assay: Neuroprotective activity in Sprague-Dawley rat primary hippocampal neurons assessed as reduction in Abeta-induced dendrites damage at 0.25 to 1 uM incubated for 16 hrs by MAP2 staining based assay; assay type: functional, tissue-based; conditions: dose 0.25-1 µM
In short: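 Primary hippocampal neurons from E17 rat embryos, used at 14 DIV. Treated for 16 h with naturally secreted Aβ-containing 7PA2 conditioned medium (CHO medium as control), alone or with test compound at several concentrations. Neurons then immunostained for MAP2 with DAPI, and dendritic length quantified.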

[5] = Toxicity in NSG/ICR mouse assessed as survival at 200 mg/kg, ip administered once daily for 5 days; assay type: organism-based; conditions: in vivo, 200 mg/kg, 120 h, dose 200 mg/kg/day, time 5 day
In short: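 Mice (n = 5 per group) dosed at 200 mg/kg by intraperitoneal injection once daily for 5 consecutive days. Survival monitored. Body weight expressed as mean percent change ± SD relative to weight at the start of treatment (day 0), with 15% weight loss as the reference line.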

## CCNC(=O)c1cnn(-c2ccc(-n3ccc(Cl)c(Cl)c3=O)cc2)c1C(F)(F)F
[1]
  inhibition: 89%
[2]
  IC50: 430 nM
[3]
  inhibition: 26%
ORAI1/STIM1
  inhibition (INH): Active
[4]
  half-life: > 4 h
Hippocampal neurone
  Activity: Active
[5]
  Activity: Non-Toxic
